# Assay outcomes from PubChem BioAssay.
# Rows were chosen to be rich in hits. Some 1.6% of all compounds tested hit in one or more screens of this group.
# Rpn11 inh – blocks the human proteasome subunit Rpn11; calls only at 20 µM; actives 0.59% (n = 360,000); O00487; human 26S proteasome, Ub4-pepOG fluorescence polarization; 20S core pre-blocked with epoxomicin;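 active = inhibition at 20 µM, scaled to each plate's controls, above about 33%, limit read from the data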
# CSN inh – blocks human CSN-mediated cullin deneddylation | Q92905 | Purified CSN, SCF-Nedd8-OG deneddylation, fluorescence polarization | inhibition, % at 12.5 µM | actives 0.38% (n = 360,000) | AID 651999;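 active = pattern-corrected inhibition above about 35%, with an unprinted fluorescence ratio check between 0.5 and 1.5, limit read from the data, passing the limit was not always enough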;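 note: 0% = enzyme with substrate and 100% = substrate without enzyme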
#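 Assay system: HEK293T-derived human Csn5 enzyme; quantity: 0.24 nM enzyme; medium: Tris/NaCl/DTT buffer, pH 7.5; also added: substrate SCFSkp2-Nedd8OG, 10 nM; doses: 12.5 µM compound; schedule: 90 min reaction at room temperature; signal: FP; read-out: % inhibition of substrate cleavage by Csn5; benchmarks: substrate-only high control, full reaction low control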
# PKA-R1A act – PKA-R1A complex activation; actives 0.083% (n = 340,000); activation, % at 11.4 µM; AID 504707; PKA-R1A dissociation, Cy5-IP20 fluorescence polarization; scaled: DMSO 0%, 113 µM cGMP 100%;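 active = percent activation above the mean of all tested compounds plus 3 SD, cut at about 19% in these data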;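 note: higher means more PKAc released from R1A so a rise in polarization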
# PKA-R2B activ – activates the human PKA-R2B holoenzyme complex. PKA-R2B holoenzyme dissociation, Cy5-IP20 fluorescence polarization; R2B truncated from residue 108, S112A mutant; 0% DMSO only, 100% 113 µM cGMP. AID 504700. actives 0.079% (n = 340,000). P22694+P31323. activation, % at 11.4 µM;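 active = activation above a cutoff set at the mean over all compounds plus 3 SD, cut at about 18% in these data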;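 note: higher means more holoenzyme dissociation and a rise in polarization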
# HNF4A DNA FP – change in binding of human HNF4 alpha to DNA; P41235; HNF4a-FITC DNA binding, fluorescence polarization, 1 h; activity change, % at 10 µM; actives 0.3% (n = 360,000); in the data active = activity change above about 30%, passing the limit was not always enough
# Target sequence (P41235 whole entry, looked up): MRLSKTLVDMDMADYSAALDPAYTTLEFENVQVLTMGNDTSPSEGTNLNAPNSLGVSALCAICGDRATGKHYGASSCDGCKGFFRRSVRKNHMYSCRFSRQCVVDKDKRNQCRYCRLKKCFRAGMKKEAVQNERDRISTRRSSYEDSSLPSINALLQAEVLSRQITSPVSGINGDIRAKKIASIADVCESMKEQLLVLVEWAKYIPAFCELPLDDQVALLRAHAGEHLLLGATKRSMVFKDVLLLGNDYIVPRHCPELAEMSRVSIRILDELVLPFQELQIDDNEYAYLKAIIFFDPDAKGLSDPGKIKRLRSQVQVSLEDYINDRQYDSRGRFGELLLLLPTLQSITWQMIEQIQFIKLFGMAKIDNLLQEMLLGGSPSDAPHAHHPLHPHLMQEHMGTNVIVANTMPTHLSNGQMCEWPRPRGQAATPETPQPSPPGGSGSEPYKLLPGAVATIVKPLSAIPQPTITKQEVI
# TPT1 inh – inhibitors of Candida albicans tRNA 2'-phosphotransferase TPT1; recombinant caTPT1, FP RNA substrate dephosphorylation; inhibition, % at 5 µM; actives 0.81% (n = 300,000);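 active = inhibition above the mean of all tested compounds plus 3 SD, set per screening campaign, cut at about 24% in these data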;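 note: plate controls were DMSO alone for no effect and ferristatin control at 100 nM for full effect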
# Rpn11 confirm – confirmation of human proteasome Rpn11 inhibitors; shares compounds with Rpn11 inh; AID 602318; actives 29% (n = 1,900); purified human 26S proteasome, Ub4-pepOG fluorescence polarization; proteasome pretreated with epoxomicin; inhibition, % at 20 µM
# MMP-2 inh – counter-screen for RPN11 inhibitors: inhibition of human MMP-2; recombinant MMP-2, FRET peptide cleavage fluorescence; shares compounds with Rpn11 inh; actives 4% (n = 1,900); AID 602330; inhibition, % at 20 µM;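 note: human MMP-2 activated beforehand with APMA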
# Thrombin inh – counter-screen for RPN11 inhibitors: inhibition of bovine thrombin. shares compounds with Rpn11 inh. bovine thrombin cleavage of Ub4-pepOG, fluorescence polarization. inhibition, % at 20 µM. actives 13% (n = 1,900);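 active = mean inhibition at least 40% at 20 µM, or signal 3 deviations below plate average, so some actives read negative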;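 note: plate controls were thrombin with DMSO for no effect and buffer wells lacking thrombin for full effect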
# An asterisk follows results filed as active; i = inactive; . = not tested or not shown; + = active, no number. Cut-off read from the data, not from the text of the source, unless noted: active = inhibition above about 40%; inactive = the rest.
SMILES,Rpn11 inh,CSN inh,PKA-R1A act,PKA-R2B activ,HNF4A DNA FP,TPT1 inh,Rpn11 confirm,MMP-2 inh,Thrombin inh
Cn1ccc2c(N3c4ccccc4CCc4ccccc43)cc3c(c21)C1CCC3O1 (stereo unspecified),+,16,.,.,29,.,7,-40,-6
C=CCSc1nnc(NC(=O)c2cn(CC)c3nc(C)ccc3c2=O)s1,+,26,-3,4,17,12,10,-64,12
O=C(Nc1ccnn1C1CCN(Cc2ccc(CO)o2)CC1)c1ccccc1,i,2,-7,-7,1,1,.,.,.
Cc1cc(NC(=O)CN2C(=O)/C(=C/c3cccc(Br)c3)SC2=S)no1,+,-7,4,-4,17,4,13,-73,-47
FC(F)(F)c1ccc(-c2n[nH]c(=S)o2)nc1,i,1,2,1,2,5,.,.,.
C=CCOC(=O)C1=C(C)Nc2nnnn2C1c1cccc(OC)c1OC (stereo unspecified),i,-2,8,-2,-1,-3,.,.,.
Clc1ccc(OCCSCc2nc3ccccc3[nH]2)cc1,+,11,-4,11,27,16,26,-9,15
Cc1ccccc1CC(=O)N1CCCC1,i,1,-14,0,-4,0,.,.,.
N#C/C(=C\c1cccs1)c1nc2ccccc2[nH]1,i,-8,-8,-3,4,8,.,.,.
C=C(CN(C)C)C(=O)c1cc(OC)c(OC)cc1OC,i,-1,5,0,2,.,.,.,.
O=C(O)c1ccc(/C=C2\SC(=S)N(Nc3ccccc3)C2=O)cc1,i,0,8,5,3,6,.,.,.
C=CCNC(=O)c1ccc(Cn2c(=S)[nH]c3cc4c(cc3c2=O)OCO4)cc1,+,56*,-5,3,16,7,154*,41*,-18
Fc1ccccc1NC(=S)NN(Cc1ccccc1)c1ccccc1,+,2,-15,-6,38*,-1,-1,46*,-4
O=C(CN1CCCCC1)Nc1ccc(N2CCCCCC2)cc1,+,-3,-9,-8,72*,0,-5,-35,-5
CCCCc1ccc(-c2csc(/C(C#N)=C\c3ccco3)n2)cc1,+,26,-4,3,4,7,7,-5,1
Cc1ccc(-n2nc3c(N4CCC(C(=O)N5CCN(C)CC5)CC4)nnc(C)c3c2C)cc1,+,10,3,0,8,14,24,-5,20
CCOC(=O)c1sc(Nc2ccc(C)cc2C)nc1C,+,1,-20,-11,-1,2,-8,17,-22
NS(=O)(=O)c1ccc(NC(=O)CN(C(=O)C(F)(F)F)C2CCCC2)cc1,i,0,-10,-4,3,.,.,.,.
CCOC(=O)/C=c1\s/c(=C(\C#N)C(N)=O)n(-c2ccccc2)c1=O,i,-1,-5,7,2,5,.,.,.
CC(C)(C)NC(=O)C[C@H]1C[C@H](C(=O)N2CCCCC2)[C@@]2(CCc3ccccc3)c3[nH]c4cc(-c5ccco5)ccc4c3CCN2C1=O,+,14,-4,0,20,.,11,32,23
COCCCn1cnnc1SCc1nc2sc(C(C)=O)c(C)c2c(=O)[nH]1,+,8,-3,0,8,16,10,-52,23
CO/N=C(/C(=O)N[C@@H]1C(=O)N2C(C(=O)O)=CCS[C@H]12)c1cnc(N)s1,+,21,.,.,-78,-1,85*,37,15
CC(C)c1ccc(NC(=O)COc2nnc(-c3cccs3)c(-c3cccs3)n2)cc1,+,-2,7,3,2,0,15,18,-1
CC(=O)NC(C)(c1ccccc1)c1nc(-c2ccc(N(C)C)cc2)cs1 (stereo unspecified),i,1,.,.,1,.,.,.,.
C#CCOC(=O)C(NC(=O)c1ccccc1)=C1CCCCC1,i,1,4,3,0,-1,.,.,.
SMILES,Rpn11 inh,CSN inh,PKA-R1A act,PKA-R2B activ,HNF4A DNA FP,TPT1 inh,Rpn11 confirm,MMP-2 inh,Thrombin inh
CCOc1ncccc1C(=O)OCc1ccc(C#N)cc1,i,1,-5,7,-1,1,.,.,.
CCOc1ccc(C(=O)CCC(=O)N2CCC(C(=O)OC)CC2)cc1,+,12,2,-2,19,11,37,5,21
CCN(CC)C(=O)c1sc(NC(=O)c2ccc3c(c2)OCO3)c(C#N)c1C,i,4,-8,-7,-3,0,.,.,.
C#CCn1cnc2c(oc3ccccc32)c1=O,i,-1,-2,-9,-2,0,.,.,.
CCOc1cc(/C=C2/N=C(C)C(C(=O)OC)=C2O)ccc1O,+,19,-10,-4,8,14,32,-73,20
CCn1c(/C=C/N(C)c2ccccc2)[n+](CC)c2ccc(Cl)cc21,i,1,-9,-7,7,-1,.,.,.
COc1ccccc1NC(=O)/C(C#N)=C/c1ccncc1,i,2,1,10,2,0,.,.,.
COc1cccc(N(C(=O)c2cccs2)c2nc3ccccc3s2)c1,+,2,4,1,2,-5,-15,13,14
CCOC(=O)c1cc(-c2ccco2)nn1-c1ccc(C)cc1,i,1,-15,-10,5,9,.,.,.
Cc1cccc(-c2nc(Nc3ccc(N4CCOCC4)cc3)c3ccccc3n2)c1,i,-11,-16,1,4,3,.,.,.
